This passage reports inhibition, IC50 and Activity results from ChEMBL document CHEMBL4837217, “Design, synthesis, in vitro and in vivo biological evaluation of pyranone-piperazine analogs as potent antileishmanial agents” (Eur J Med Chem, 2021).

The test system of experiment [1] is Leishmania donovani. Put plainly: Antileishmanial activity against log phase of Leishmania donovani MHOM/IN/80/Dd8 promastigotes assessed as reduction in cell viability at 50 uM incubated for 72 hrs by MTT assay. In kind it is functional. The procedure, abridged: (§1)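 Log-phase luciferase-transfected L. donovani Dd8 promastigotes (M199 + 10% FBS, 24 °C) treated with compounds at 25 and 50 µM in DMSO, with 0.1% DMSO vehicle control. After 72 h, MTT added 4 h. Formazan dissolved in DMSO, read at 570 nm. Percent inhibition reported as mean ± SD of at least three independent experiments in replicate.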
Background: Formazan colour is commonly taken as a measure of viable cells.

Experiment [2] deals with Leishmania donovani. Nature of the experiment: Antileishmanial activity against log phase of Leishmania donovani MHOM/IN/80/Dd8 promastigotes assessed as reduction in cell viability at 25 uM incubated for 72 hrs by MTT assay. In kind it is functional. The procedure, abridged:
as §1

Experiment [3] deals with Leishmania donovani. Nature of the experiment: Antileishmanial activity against amastigote stage of Leishmania donovani MHOM/IN/80/Dd8 harboring luciferase gene infected in mouse J774 cells assessed as parasite growth inhibition at 50 uM incubated for 72 hrs by Steady-Glo reagent based luciferase assay. In kind it is functional. As to conditions: for inhibition at 50 µM: MHOM/IN/80/Dd8, J774. In outline: (§2)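 J774 murine macrophages, 4 × 10⁴ cells/well in RPMI with 10% FBS for 24 h, are infected for 24 h at 37 °C, 5% CO₂ with stationary-phase luciferase-transfected L. donovani Dd8 promastigotes at a 1:8 macrophage:parasite ratio. Compounds are dissolved in DMSO. Luminescence is read after Steady-Glo is added in PBS. IC₅₀ is taken from a four-parameter Hill nonlinear regression. Miltefosine is the reference.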

In experiment [4] the test system is Leishmania donovani. Put plainly: Antileishmanial activity against amastigote stage of Leishmania donovani MHOM/IN/80/Dd8 harboring luciferase gene infected in mouse J774 cells assessed as parasite growth inhibition at 25 uM incubated for 72 hrs by Steady-Glo reagent based luciferase assay. In kind it is functional. As to conditions: for inhibition at 25 µM: MHOM/IN/80/Dd8, J774. In outline: as §2

Experiment [5] deals with Leishmania donovani. Put plainly: Antileishmanial activity against amastigote stage of Leishmania donovani MHOM/IN/80/Dd8 harboring luciferase gene infected in mouse J774 cells assessed as parasite growth inhibition incubated for 72 hrs by Steady-Glo reagent based luciferase assay. In kind it is functional, organism-based. As to conditions: MHOM/IN/80/Dd8, J774, 72 h. The procedure, abridged:
as §2

In experiment [6] the test system is Leishmania donovani. Put plainly: Induction of mitochondrial membrane potential dysfunction in Leishmania donovani MHOM/IN/80/Dd8 promastigotes assessed as cells with mitochondrial depolarization at 50 uM incubated for 72 hrs by JC1 staining based flow cytometry (reference value: 3.63%). In kind it is functional. Background: In flow cytometry, cells or beads pass a laser one at a time.

The source made the active and inactive calls. No cut-off for these calls is given here.

By inhibition is commonly meant the percentage by which the read-out fell short of the control. Usually IC50 stands for the concentration that gives 50% inhibition.

As to `N#Cc1c2c(c3c(c1N1CCN(c4ccccc4O)CC1)Cc1ccccc1-3)CSC2`, the inhibition entry in the experiment with Leishmania donovani [1] and in the experiment with Leishmania donovani [2] was “inactive” throughout. In addition, the inhibition at 50 µM with Leishmania donovani [3] worked out at 57.3%. In addition, the inhibition at 25 µM with Leishmania donovani [4] is 45.5%.
`N#Cc1c(N2CCN(c3ccccc3O)CC2)cc(-c2ccc(Br)s2)oc1=O`: the results for the inhibition at 50 µM in the experiment with Leishmania donovani [1] and in the experiment on Leishmania donovani [3] were 88.1% and 85.1%, respectively. Moreover, the inhibition at 25 µM was 52.1% in the experiment with Leishmania donovani [2] and 74.8% in the experiment on Leishmania donovani [4]. For the same compound, the concentration for half-maximal inhibition (IC50) in the experiment with Leishmania donovani [5] worked out at 13 µM.
As for `N#Cc1c(N2CCN(c3ccccc3Cl)CC2)cc(-c2ccc(Cl)cc2)oc1=O`, the inhibition at 50 µM in the experiment with Leishmania donovani [1] amounted to 58.3%; in the experiment with Leishmania donovani [3], 71%. Further, the inhibition at 25 µM in the experiment on Leishmania donovani [2] came to 55.2%; with Leishmania donovani [4] it was 73.1%.
Consider `N#Cc1c(N2CCN(c3ccccc3O)CC2)cc(-c2cccs2)c2c1CSC2`, for which the results for the inhibition at 50 µM in the experiment on Leishmania donovani [1] and in the experiment on Leishmania donovani [3] were 4.8% and 79.3%, respectively. Besides, the inhibition entry in the experiment on Leishmania donovani [2] was “inactive”. Besides, in the experiment on Leishmania donovani [4], the inhibition at 25 µM came out at 60.1%.
As for `N#Cc1c(N2CCN(c3ccccc3Cl)CC2)cc(-c2ccccc2)oc1=O`, the figures for the inhibition at 50 µM in the experiment with Leishmania donovani [1] and in the experiment on Leishmania donovani [3] were 72.9% and 73.7%, respectively. Also, the inhibition at 25 µM in the experiment with Leishmania donovani [2] was 46.9%; with Leishmania donovani [4], 49.2%.
As for `N#CC(C#N)=NNc1cccc(Cl)c1` [CARBONYL CYANIDE M-CHLOROPHENYLHYDRAZONE], the Activity in the experiment on Leishmania donovani [6] is 95.6%.
On to `N#Cc1c(N2CCN(c3ccccc3O)CC2)c2c(oc1=O)-c1ccccc1CC2`, for which the inhibition at 50 µM was found to be 81.3% in the experiment with Leishmania donovani [1] and 64.8% in the experiment on Leishmania donovani [3]. In addition, the inhibition at 25 µM in the experiment with Leishmania donovani [2] is 35.9%; with Leishmania donovani [4], 37.8%.
For the compound `N#Cc1c(N2CCN(c3ccccc3O)CC2)cc(-c2ccc(Cl)cc2)oc1=O`, the inhibition at 50 µM in the experiment on Leishmania donovani [1] was determined as 25%. Also, the inhibition result in the experiment with Leishmania donovani [2], in the experiment with Leishmania donovani [3] and with Leishmania donovani [4] was “inactive” each time.
Take `N#Cc1c(N2CCN(c3ccccc3O)CC2)cc(-c2ccc(Br)cc2)c2c1CCSC2`: the inhibition at 50 µM stood at 33.3% in the experiment with Leishmania donovani [1] and 83.3% in the experiment on Leishmania donovani [3]. Besides, the inhibition result in the experiment with Leishmania donovani [2] is “inactive”. In addition, in the experiment with Leishmania donovani [4], the inhibition at 25 µM was 71%.
For the compound `Cc1ccc(-c2cc(N3CCN(c4ccccc4O)CC3)c(C#N)c(=O)o2)cc1`, the inhibition at 50 µM in the experiment on Leishmania donovani [1] was determined as 72.8%; in the experiment with Leishmania donovani [3] it was 83.2%. Moreover, the inhibition at 25 µM with Leishmania donovani [2] was determined as 54.7%; in the experiment with Leishmania donovani [4], 77.3%. In addition, the IC50 in the experiment with Leishmania donovani [5] was 13 µM.
For the compound `N#Cc1c(N2CCN(c3ccccc3O)CC2)cc(-c2cccc3ccccc23)oc1=O`, the results for the inhibition at 50 µM with Leishmania donovani [1] and with Leishmania donovani [3] were 78.6% and 80.8%, respectively. For the same compound, the inhibition at 25 µM in the experiment on Leishmania donovani [2] came out at 77.3%; in the experiment with Leishmania donovani [4], 71.4%. Also, in the experiment with Leishmania donovani [5], the IC50 stood at 13 µM.
As to `COc1ccc(-c2cc(N3CCN(c4ccccc4Cl)CC3)c(C#N)c(=O)o2)cc1`, the inhibition at 50 µM came out at 69.2% in the experiment with Leishmania donovani [1] and 62.5% in the experiment with Leishmania donovani [3]. The inhibition at 25 µM in the experiment on Leishmania donovani [2] is 60.3%; in the experiment on Leishmania donovani [4], 51%.
As to `N#Cc1c(N2CCN(c3ccccc3O)CC2)c2c(oc1=O)-c1ccccc1C2`, the inhibition at 50 µM in the experiment with Leishmania donovani [1] came to 82.2%; in the experiment with Leishmania donovani [3] it was 60%. In addition, the results for the inhibition at 25 µM in the experiment with Leishmania donovani [2] and with Leishmania donovani [4] were 14.2% and 37.8%, respectively.
As to `N#Cc1c(N2CCN(c3ccccc3O)CC2)cc(-c2ccc(Br)cc2)oc1=O`, the inhibition entry with Leishmania donovani [1] and in the experiment with Leishmania donovani [2] was “inactive” in each case. Moreover, in the experiment with Leishmania donovani [3], the inhibition at 50 µM came to 35.1%. Further, the inhibition at 25 µM in the experiment with Leishmania donovani [4] came out at 14.5%.
Consider `N#Cc1c(N2CCN(c3cccc(Cl)c3)CC2)cc(-c2ccccc2)oc1=O`, for which the inhibition at 50 µM came out at 57.3% in the experiment with Leishmania donovani [1] and 72.1% in the experiment on Leishmania donovani [3]. For the same compound, the inhibition at 25 µM in the experiment with Leishmania donovani [2] was found to be 44%; in the experiment on Leishmania donovani [4], 47.4%.
For `COc1ccccc1N1CCN(c2cc(-c3ccc(Br)cc3)oc(=O)c2C#N)CC1`, in that order: 61.2%, 58.3%, 56.6% and 43.3%.
On to `N#Cc1c(N2CCN(c3ccccc3Cl)CC2)cc(-c2ccc(Br)cc2)oc1=O`, for which the inhibition at 50 µM in the experiment with Leishmania donovani [1] amounted to 66.5%; in the experiment on Leishmania donovani [3], 68.5%. The results for the inhibition at 25 µM in the experiment with Leishmania donovani [2] and in the experiment on Leishmania donovani [4] were 57.9% and 60.5%, respectively.
Take `N#Cc1c(N2CCN(c3ccccc3O)CC2)cc(-c2cccs2)c2c1CCSC2`: the inhibition entry in the experiment on Leishmania donovani [1] and in the experiment with Leishmania donovani [2] was “inactive” throughout. For the same compound, the inhibition at 50 µM in the experiment on Leishmania donovani [3] was found to be 72.6%. In addition, in the experiment on Leishmania donovani [4], the inhibition at 25 µM stood at 65%.
Regarding `N#Cc1c(N2CCN(c3ccccc3O)CC2)cc(-c2ccccc2)c2c1CSC2`, the inhibition at 50 µM with Leishmania donovani [1] amounted to 87.8%. Further, the inhibition at 25 µM with Leishmania donovani [2] came to 82.1%. Also, the inhibition result in the experiment with Leishmania donovani [3] and in the experiment with Leishmania donovani [4] was “inactive” in each case.
Turning to `COc1ccccc1N1CCN(c2cc(-c3cccs3)oc(=O)c2C#N)CC1`, the inhibition at 50 µM in the experiment with Leishmania donovani [1] turned out to be 62.2%; in the experiment with Leishmania donovani [3], 71.2%. Further, the inhibition at 25 µM in the experiment with Leishmania donovani [2] was determined as 48.1%; in the experiment with Leishmania donovani [4], 52.2%.
For `COc1ccc(-c2cc(N3CCN(c4ccccc4O)CC3)c(C#N)c(=O)o2)cc1`, the inhibition at 50 µM in the experiment on Leishmania donovani [1] amounted to 86.3%; in the experiment with Leishmania donovani [3] it was 84.4%. For the same compound, the values for the inhibition at 25 µM in the experiment with Leishmania donovani [2] and with Leishmania donovani [4] were 78.3% and 51.8%, respectively. Besides, the 50% inhibitory concentration (IC50) in the experiment with Leishmania donovani [5] was 13 µM.
